10 compounds from ChEMBL document CHEMBL4480394, “Benzimidazolone-based selective σ2 receptor ligands: Synthesis and pharmacological evaluation” (Eur J Med Chem, 2019) can be followed below.

For assay [1], the species on record is Rattus norvegicus. Kind of assay: Selectivity ratio of Ki for sigma1 receptor in rat brain membranes to Ki for sigma2 receptor in rat brain membranes. It is filed as cell membranes.
Assay [2] concerns the target Sodium-dependent serotonin transporter (Rattus norvegicus, UniProt P31652). The assay can be described thus: Displacement of [3H]paroxetine from serotonin transporter in rat brainstem membranes after 120 mins by radioligand binding assay. It counts as cell membranes. The procedure, abridged: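 Rat brainstem membranes, 0.2 nM [3H]paroxetine; nonspecific with 1.5 µM imipramine. Ice-cold buffer stop, glass-fiber filtration, Cheng-Prusoff Ki; triplicate, mean ± SEM.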
(In general: Loss of bound radioactivity is the signal in a displacement assay; it reports binding, not function.)

Assay [3] addresses T1, Sigma intracellular receptor 2 (Rattus norvegicus, UniProt Q5U3Y7).
T1 sequence (Q5U3Y7 whole entry): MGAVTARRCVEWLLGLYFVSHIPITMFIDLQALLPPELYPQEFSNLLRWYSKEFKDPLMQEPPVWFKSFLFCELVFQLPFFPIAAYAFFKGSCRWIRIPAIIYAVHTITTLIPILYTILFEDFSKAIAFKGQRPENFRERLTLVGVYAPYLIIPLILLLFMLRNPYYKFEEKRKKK
Kind of assay: Displacement of [3H]-DTG from sigma2 receptor in rat brain membranes after 120 mins in presence of (+)-pentazocine by radioligand binding assay. It is filed as cell membranes.

A further assay deals with D(2) dopamine receptor (Rattus norvegicus, UniProt P61169). Kind of assay: Displacement of [3H](-)-sulpiride from dopamine D2 receptor in rat brain membranes after 120 mins by radioligand binding assay. It counts as cell membranes.
The target of a further assay is Glutamate NMDA receptor. Kind of assay: Displacement of [3H]TCP from NMDA receptor in rat brain membranes after 120 mins by radioligand binding assay. It is filed as cell membranes. The gist of the method: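 PCP site of NMDA receptor in rat brain minus cerebellum membranes, 5 nM [3H]TCP; nonspecific with 10 µM cyclazocine.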
Assay [4] deals with 5-hydroxytryptamine receptor 2A (Rattus norvegicus, UniProt P14842). The assay can be described thus: Displacement of [3H]ketanserin from 5-HT2 receptor in rat brain membranes after 120 mins by radioligand binding assay. It counts as cell membranes. The gist of the method: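 5-HT2 site in rat brain (minus cerebellum) membranes labeled with 2 nM [3H]ketanserin; 1 µM mianserin nonspecific. Glass-fiber filtration, Ki by Cheng-Prusoff; triplicate, mean ± SEM.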

The target in assay [5] is Sigma non-opioid intracellular receptor 1 (Rattus norvegicus, UniProt Q9R0C9). Kind of assay: Displacement of [3H](+)-pentazocine from sigma1 receptor in rat brain membranes after 120 mins by radioligand binding assay. It counts as cell membranes.
The nature of assay [6]: Displacement of [3H]nisoxetine from norepinephrine transporter in rat cerebral cortex membranes after 120 mins by radioligand binding assay. It is filed as cell membranes, Membrane.
For a further assay, the system named is Mus musculus. Kind of assay: Anticonvulsant activity in ip dosed Swiss Webster mouse assessed as reduction in cocaine-induced convulsion pretreated for 15 mins followed by cocaine-challenge and measured for 30 mins. It counts as functional, organism-based.
For assay [7], the species on record is Rattus norvegicus. Kind of assay: Selectivity ratio of Ki for 5-HT2 receptor in rat brain membranes to Ki for sigma2 receptor in rat brain membranes. It counts as cell membranes.
The target of assay [8] is Sodium-dependent dopamine transporter (Rattus norvegicus, UniProt P23977). The assay can be described thus: Displacement of [3H]WIN 35428 from dopamine transporter in rat striatal membranes after 120 mins by radioligand binding assay. It is filed as cell membranes, Striatum, Membrane.
The target of the next assay is Opioid receptor (Rattus norvegicus, UniProt P33533+P34975+P33535). The assay can be described thus: Displacement of [3H]bremazocine from opioid receptor in rat brain membranes after 120 mins by radioligand binding assay. It counts as cell membranes.

Sigma non-opioid intracellular receptor 1, sequence (Q9R0C9 whole entry): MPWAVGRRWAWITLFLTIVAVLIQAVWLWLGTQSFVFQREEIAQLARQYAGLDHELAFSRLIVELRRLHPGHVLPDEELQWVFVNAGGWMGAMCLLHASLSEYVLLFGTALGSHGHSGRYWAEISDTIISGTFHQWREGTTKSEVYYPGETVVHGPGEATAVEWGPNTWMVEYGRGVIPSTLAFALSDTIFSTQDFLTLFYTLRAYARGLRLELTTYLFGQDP
D(2) dopamine receptor, sequence (P61169 whole entry): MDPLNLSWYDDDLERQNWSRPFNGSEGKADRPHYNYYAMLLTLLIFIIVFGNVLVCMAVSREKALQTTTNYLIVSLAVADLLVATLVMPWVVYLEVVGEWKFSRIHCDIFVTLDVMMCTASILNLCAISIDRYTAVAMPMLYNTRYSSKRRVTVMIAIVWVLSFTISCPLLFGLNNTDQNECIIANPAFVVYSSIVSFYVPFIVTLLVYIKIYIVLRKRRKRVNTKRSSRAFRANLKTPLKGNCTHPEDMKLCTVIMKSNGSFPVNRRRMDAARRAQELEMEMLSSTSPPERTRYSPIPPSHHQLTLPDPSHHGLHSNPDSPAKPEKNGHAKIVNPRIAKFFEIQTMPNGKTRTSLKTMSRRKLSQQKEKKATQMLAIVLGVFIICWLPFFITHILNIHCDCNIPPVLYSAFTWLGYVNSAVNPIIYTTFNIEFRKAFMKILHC
Sodium-dependent dopamine transporter, sequence (P23977 whole entry): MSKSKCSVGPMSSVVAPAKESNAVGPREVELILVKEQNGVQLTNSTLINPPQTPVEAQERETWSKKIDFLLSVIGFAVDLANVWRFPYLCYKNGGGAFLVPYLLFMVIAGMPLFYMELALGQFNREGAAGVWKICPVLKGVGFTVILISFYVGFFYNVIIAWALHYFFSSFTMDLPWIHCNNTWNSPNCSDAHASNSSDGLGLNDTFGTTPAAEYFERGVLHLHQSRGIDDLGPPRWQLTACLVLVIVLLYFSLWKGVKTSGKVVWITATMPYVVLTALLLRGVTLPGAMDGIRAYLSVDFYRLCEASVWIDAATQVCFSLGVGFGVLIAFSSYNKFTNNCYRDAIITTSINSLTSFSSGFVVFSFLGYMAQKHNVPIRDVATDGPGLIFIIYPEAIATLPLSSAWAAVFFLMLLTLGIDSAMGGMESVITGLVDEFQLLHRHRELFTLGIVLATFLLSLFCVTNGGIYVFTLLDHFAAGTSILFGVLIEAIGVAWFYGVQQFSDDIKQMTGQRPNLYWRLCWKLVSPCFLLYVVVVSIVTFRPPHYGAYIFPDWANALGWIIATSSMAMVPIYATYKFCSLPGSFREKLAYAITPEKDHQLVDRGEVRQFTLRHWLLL
5-hydroxytryptamine receptor 2A, sequence (P14842 whole entry): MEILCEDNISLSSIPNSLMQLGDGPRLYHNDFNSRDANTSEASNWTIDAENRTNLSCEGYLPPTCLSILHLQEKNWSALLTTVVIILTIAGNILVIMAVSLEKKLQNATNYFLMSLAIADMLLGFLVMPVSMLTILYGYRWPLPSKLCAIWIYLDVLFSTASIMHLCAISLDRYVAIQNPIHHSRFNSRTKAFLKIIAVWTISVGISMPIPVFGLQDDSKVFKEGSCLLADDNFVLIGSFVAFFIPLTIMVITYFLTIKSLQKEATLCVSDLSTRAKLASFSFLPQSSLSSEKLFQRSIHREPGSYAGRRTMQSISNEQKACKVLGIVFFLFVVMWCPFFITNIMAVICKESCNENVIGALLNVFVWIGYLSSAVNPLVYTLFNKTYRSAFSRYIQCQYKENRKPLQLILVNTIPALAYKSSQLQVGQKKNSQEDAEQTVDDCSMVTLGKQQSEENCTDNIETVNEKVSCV
Sodium-dependent serotonin transporter, sequence (P31652 whole entry): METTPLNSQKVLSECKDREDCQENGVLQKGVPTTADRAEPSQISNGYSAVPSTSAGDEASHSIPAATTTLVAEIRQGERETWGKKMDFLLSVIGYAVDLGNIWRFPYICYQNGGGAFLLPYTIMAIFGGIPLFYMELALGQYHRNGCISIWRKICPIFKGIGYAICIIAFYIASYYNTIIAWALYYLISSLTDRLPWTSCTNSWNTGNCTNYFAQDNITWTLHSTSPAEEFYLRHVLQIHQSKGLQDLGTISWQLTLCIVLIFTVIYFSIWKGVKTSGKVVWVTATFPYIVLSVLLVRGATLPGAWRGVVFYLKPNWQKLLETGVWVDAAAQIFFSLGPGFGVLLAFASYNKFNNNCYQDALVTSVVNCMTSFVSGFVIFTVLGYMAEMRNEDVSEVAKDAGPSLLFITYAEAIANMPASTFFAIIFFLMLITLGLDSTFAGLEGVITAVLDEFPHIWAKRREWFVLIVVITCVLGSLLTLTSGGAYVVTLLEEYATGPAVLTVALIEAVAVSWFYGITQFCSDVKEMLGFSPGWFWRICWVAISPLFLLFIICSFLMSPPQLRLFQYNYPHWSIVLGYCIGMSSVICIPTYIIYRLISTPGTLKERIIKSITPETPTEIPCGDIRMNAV

Turning to `CCCn1c(=O)n(CCCCN2CCN(c3ccc(F)cc3)CC2)c2ccccc21`, the figures for the Ratio Ki in the assay filed under Rattus norvegicus [1] and in the assay listed under Rattus norvegicus [7] were 1140 and 83, respectively. In addition, the Ki (commonly the equilibrium dissociation constant of an inhibitor or competing ligand from its target) is greater than 1000 nM in assay [2]; 0.66 nM in assay [3]; greater than 10 µM on D(2) dopamine receptor; greater than 10 µM at Glutamate NMDA receptor; 54.7 nM in assay [4]; 752 nM in [5]. For the same compound, the Ki in [6] is greater than 10 µM; in assay [8] it was greater than 1000 nM; at Opioid receptor, greater than 10 µM. Besides, the Activity result in the assay on Mus musculus is “Dose-dependent effect”.
On to `CCCn1c(=O)n(CCCCN2CCN(c3ccc(F)cc3)CC2)c2ccc(C(C)=O)cc21`, for which the Ratio Ki in the assay filed under Rattus norvegicus [1] amounted to 151. The Ki came to 1.81 nM in assay [3] and 273 nM in [5].
On the same counts, the results for `CC(=O)c1ccc2c(c1)[nH]c(=O)n2CCCCN1CCN(c2ccc(F)cc2)CC1` are 5.8, 28.5 nM and 166 nM.
On to `CCCCCCCCCCn1c(=O)n(CCCCN2CCN(c3ccc(F)cc3)CC2)c2ccccc21`, for which the Ratio Ki in the assay filed under Rattus norvegicus [1] stood at 159. Further, the Ki turned out to be 4.55 nM in [3] and 724 nM in assay [5].
For `CCCCCn1c(=O)n(CCCCN2CCN(c3ccc(F)cc3)CC2)c2ccc(C(C)=O)cc21`, in the assay listed under Rattus norvegicus [1], the Ratio Ki came out at 139. Besides, the Ki in assay [3] turned out to be 2.15 nM; in assay [5], 299 nM.
Consider `CCCCCn1c(=O)n(CCCCN2CCN(c3ccc(F)cc3)CC2)c2ccccc21`, for which the Ratio Ki in the assay listed under Rattus norvegicus [1] came to 532. In addition, the inhibition constant Ki was 446 nM in assay [2]; 4.27 nM in assay [3]; greater than 1 µM at D(2) dopamine receptor; greater than 10 µM at Glutamate NMDA receptor; 250 nM in [4]; 2270 nM in assay [5]. Also, the Ki in assay [6] is greater than 10 µM; in [8], greater than 1000 nM; at Opioid receptor, greater than 10 µM.
As to `O=c1[nH]c2ccccc2n1CCCCN1CCN(c2ccc(F)cc2)CC1`, the Ki in assay [3] was 18.4 nM; in assay [5], 144 nM.
For the compound `CC(=O)c1ccc2c(c1)n(C)c(=O)n2CCCCN1CCN(c2ccc(F)cc2)CC1`, the Ratio Ki in the assay listed under Rattus norvegicus [1] turned out to be 9.5. The Ki in [3] is 7.6 nM; in [5], 72.3 nM.
On the same counts, the results for `CCCCCCCCCCn1c(=O)n(CCCCN2CCN(c3ccc(F)cc3)CC2)c2ccc(C(C)=O)cc21` are 30.4, 32.5 nM and 988 nM.
Regarding `Cn1c(=O)n(CCCCN2CCN(c3ccc(F)cc3)CC2)c2ccccc21`, in assay [3], the Ki was 2.05 nM.
